Laboratory results taken from ChEMBL document CHEMBL2151018, “Bioassay-guided investigation of the Tanzanian plant Pyrenacantha kaurabassana for potential anti-HIV-active compounds” (J Nat Prod, 2012).
Values after ≈ are worked out from the molar mass of the structure shown.

Tests used:
[1] = tested on: Human immunodeficiency virus 1; test: Antiviral activity against CXCR4-tropic HIV1 NL4-3 infected in HEK293T cells assessed as inhibition of viral replication after 4 days by beta-galactosidase reporter gene assay; assay type: functional, organism-based; details: Human immunodeficiency virus 1, NL4-3, HEK-293T, 96 h
Method in brief: (§1)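 Measured in the proprietary deCIPhR cell-based system using fully replicative virus. Two HIV lab strains from molecular clones differing in coreceptor tropism were used: pNL4-3 (CXCR4 usage) and pNL-AD87 (CCR5 usage). IC50 is the 50% inhibitory concentration in the anti-HIV assay, expressed in μg/mL; IC90 was also determined.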

[2] = tested on: Human immunodeficiency virus 1; test: Antiviral activity against CCR5-tropic HIV1 NL-AD87 infected in HEK293T cells assessed as inhibition of viral replication after 4 days by beta-galactosidase reporter gene assay; assay type: functional, organism-based; details: Human immunodeficiency virus 1, NL-AD87, HEK-293T, 96 h; method in brief: as §1
[3] = (§2) Cytotoxicity against human HEK293T cells after 4 days by Alamar blue assay; assay type: cell-based, HEK-293T; details: HEK293T cells, read-out: TC50
HEK-293T = test: as §2; assay type: cell-based; details: hek-293t, 96 h
[4] = Selectivity index, ratio of TC50 for human HEK293T cells to IC50 for CXCR4-tropic HIV1 NL4-3 infected in HEK293T cells; assay type: toxicity, cell-based, HEK-293T; details: read-out: Selectivity Index
[5] = Selectivity index, ratio of TC50 for human HEK293T cells to IC50 for CCR5-tropic HIV1 NL-AD87 infected in HEK293T cells; assay type: toxicity, cell-based, HEK-293T; details: read-out: Selectivity Index
[6] = Selectivity index, ratio of TC50 for human HEK293T cells to IC90 for CXCR4-tropic HIV1 NL4-3 infected in HEK293T cells; assay type: toxicity, cell-based, HEK-293T; details: read-out: Selectivity Index
[7] = Selectivity index, ratio of TC50 for human HEK293T cells to IC90 for CCR5-tropic HIV1 NL-AD87 infected in HEK293T cells; assay type: toxicity, cell-based, HEK-293T; details: read-out: Selectivity Index

For `COc1cc2c(c(-c3cc(O)c4c(O)c5oc6c(C(=O)O)cc(C)cc6c(=O)c5c(O)c4c3OC)c1)CC(C)OC2=O` (stereo not given), the IC50 [1] was 21 µg/mL (≈ 36.7 µM), the IC90 [1] was 111 µg/mL (≈ 194 µM) and the IC50 [2] was 21 µg/mL (≈ 36.7 µM). The IC90 [2] was 111 µg/mL (≈ 194 µM), the CC50 at 96 h [3] was > 12.5 µg/mL and the TC90 (HEK-293T) was > 12.5 µg/mL.
For `COc1cc2c(c(-c3cc(O)c4c(O)c5oc6c(C(=O)O)cc(C)cc6c(=O)c5c(OC)c4c3OC)c1)CC(C)OC2=O` (stereo not given), the IC50 [1] was 2 µg/mL (≈ 3.41 µM), the IC90 [1] was 22 µg/mL (≈ 37.5 µM) and the IC50 [2] was 2 µg/mL (≈ 3.41 µM). For the same molecule, the IC90 [2] was 22 µg/mL (≈ 37.5 µM), the CC50 at 96 h [3] was 31 µg/mL (≈ 52.9 µM) and the TC90 (HEK-293T) was 154 µg/mL (≈ 263 µM). For the same molecule, the selectivity ratio [4] was 15.5, the selectivity ratio [5] was 15.5 and the selectivity ratio [6] was 7. For the same molecule, the selectivity ratio [7] was 7.
Molecule enfuvirtide has an IC50 [1] of 0.01 µg/mL, an IC90 [1] of 0.026 µg/mL and an IC50 [2] of 0.01 µg/mL. The IC90 [2] was 0.026 µg/mL.
